Experimental data taken from ChEMBL document CHEMBL5376013, “Design, synthesis and biological evaluation of novel morpholinopyrimidine-5-carbonitrile derivatives as dual PI3K/mTOR inhibitors” (RSC Med Chem, 2024).

Tests used:
Format in all cases: functional
Details in all cases: read-out: GI
[1] = test system: NCI-H522; assay: Antitumor activity against human NCI-H522 cells assessed as growth inhibition at 10 uM relative to control
Method in brief: (§1)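 After drug addition, plates were incubated 48 h at 37 °C under 5% CO2. Adherent cells were fixed with cold TCA (10% final, 60 min, 4 °C) and suspension cells with 16% final TCA. Staining used 0.4% SRB in 1% acetic acid, solubilized in 10 mM trizma, read at A515. Percent growth was calculated from time-zero, control and treated absorbances.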

[2] = test system: EKVX; assay: Antitumor activity against human EKVX cells assessed as growth inhibition at 10 uM relative to control; method in brief: as §1
[3] = test system: SR; assay: Antitumor activity against human SR cells assessed as growth inhibition at 10 uM relative to control
Method in brief: (§2)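 Drug exposure 48 h at 37 °C, 5% CO2. Adherent cells fixed with cold TCA (10% final), suspension cells with TCA (16% final). Stained with 0.4% SRB in 1% acetic acid, dissolved in 10 mM Tris, A515. Growth relative to time-zero and untreated control.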

[4] = test system: SF-295; assay: Antitumor activity against human SF-295 cells assessed as growth inhibition at 10 uM relative to control; method in brief: as §1
[5] = test system: NCI-H322M; assay: Antitumor activity against human NCI-H322M cells assessed as growth inhibition at 10 uM relative to control; method in brief: as §1
[6] = test system: SF-539; assay: Antitumor activity against human SF-539 cells assessed as growth inhibition at 10 uM relative to control; method in brief: as §1
[7] = test system: HCT-116; assay: Antitumor activity against human HCT-116 cells assessed as growth inhibition at 10 uM relative to control; method in brief: as §1
[8] = test system: SF-268; assay: Antitumor activity against human SF-268 cells assessed as growth inhibition at 10 uM relative to control; method in brief: as §1
[9] = test system: HOP-92; assay: Antitumor activity against human HOP-92 cells assessed as growth inhibition at 10 uM relative to control; method in brief: as §1
[10] = test system: KM12; assay: Antitumor activity against human KM12 cells assessed as growth inhibition at 10 uM relative to control; method in brief: as §1
[11] = test system: IGROV-1; assay: Antitumor activity against human IGROV-1 cells assessed as growth inhibition at 10 uM relative to control; method in brief: as §1
[12] = test system: MOLT-4; assay: Antitumor activity against human MOLT-4 cells assessed as growth inhibition at 10 uM relative to control; method in brief: as §1
[13] = test system: OVCAR-3; assay: Antitumor activity against human OVCAR-3 cells assessed as growth inhibition at 10 uM relative to control; method in brief: as §1
[14] = test system: HCC 2998; assay: Antitumor activity against human HCC 2998 cells assessed as growth inhibition at 10 uM relative to control; method in brief: as §1
[15] = test system: PC-3; assay: Antitumor activity against human PC-3 cells assessed as growth inhibition at 10 uM relative to control; method in brief: as §1
[16] = test system: SNB-19; assay: Antitumor activity against human SNB-19 cells assessed as growth inhibition at 10 uM relative to control; method in brief: as §2
[17] = test system: DU-145; assay: Antitumor activity against human DU-145 cells assessed as growth inhibition at 10 uM relative to control; method in brief: as §1
[18] = test system: UO-31; assay: Antitumor activity against human UO-31 cells assessed as growth inhibition at 10 uM relative to control; method in brief: as §2
[19] = test system: SK-MEL-5; assay: Antitumor activity against human SK-MEL-5 cells assessed as growth inhibition at 10 uM relative to control; method in brief: as §2
[20] = test system: MDA-MB-435; assay: Antitumor activity against human MDA-MB-435 cells assessed as growth inhibition at 10 uM relative to control; method in brief: as §1
[21] = test system: OVCAR-8; assay: Antitumor activity against human OVCAR-8 cells assessed as growth inhibition at 10 uM relative to control; method in brief: as §1
[22] = test system: MDA-MB-231; assay: Antitumor activity against human MDA-MB-231 cells assessed as growth inhibition at 10 uM relative to control; method in brief: as §1
[23] = test system: Hs-578T; assay: Antitumor activity against human Hs-578T cells assessed as growth inhibition at 10 uM relative to control; method in brief: as §1
[24] = test system: MDA-MB-468; assay: Antitumor activity against human MDA-MB-468 cells assessed as growth inhibition at 10 uM relative to control; method in brief: as §1
[25] = test system: SNB-75; assay: Antitumor activity against human SNB-75 cells assessed as growth inhibition at 10 uM relative to control; method in brief: as §2
[26] = test system: NCI-H23; assay: Antitumor activity against human NCI-H23 cells assessed as growth inhibition at 10 uM relative to control; method in brief: as §1
[27] = test system: LOX IMVI; assay: Antitumor activity against human LOX IMVI cells assessed as growth inhibition at 10 uM relative to control; method in brief: as §1
[28] = test system: HL-60; assay: Antitumor activity against human HL-60 cells assessed as growth inhibition at 10 uM relative to control; method in brief: as §1
[29] = test system: T47D; assay: Antitumor activity against human T47D cells assessed as growth inhibition at 10 uM relative to control; method in brief: as §2
[30] = test system: SK-MEL-28; assay: Antitumor activity against human SK-MEL-28 cells assessed as growth inhibition at 10 uM relative to control; method in brief: as §2
[31] = test system: A498; assay: Antitumor activity against human A498 cells assessed as growth inhibition at 10 uM relative to control; method in brief: as §1
[32] = test system: U-251; assay: Antitumor activity against human U-251 cells assessed as growth inhibition at 10 uM relative to control; method in brief: as §2
[33] = test system: K562; assay: Antitumor activity against human K562 cells assessed as growth inhibition at 10 uM relative to control; method in brief: as §1
[34] = test system: CCRF-CEM; assay: Antitumor activity against human CCRF-CEM cells assessed as growth inhibition at 10 uM relative to control; method in brief: as §1
[35] = test system: RPMI-8226; assay: Antitumor activity against human RPMI-8226 cells assessed as growth inhibition at 10 uM relative to control; method in brief: as §1
[36] = test system: NCI/ADR-RES; assay: Antitumor activity against human NCI-ADR-RES cells assessed as growth inhibition at 10 uM relative to control; method in brief: as §1
[37] = test system: BT-549; assay: Antitumor activity against human BT-549 cells assessed as growth inhibition at 10 uM relative to control; method in brief: as §1
[38] = test system: NCI-H226; assay: Antitumor activity against human NCI-H226 cells assessed as growth inhibition at 10 uM relative to control; method in brief: as §1
[39] = test system: RXF 393; assay: Antitumor activity against human RXF 393 cells assessed as growth inhibition at 10 uM relative to control; method in brief: as §1
[40] = test system: COLO 205; assay: Antitumor activity against human COLO 205 cells assessed as growth inhibition at 10 uM relative to control; method in brief: as §1
[41] = test system: HOP-62; assay: Antitumor activity against human HOP-62 cells assessed as growth inhibition at 10 uM relative to control; method in brief: as §1
[42] = test system: M14; assay: Antitumor activity against human M14 cells assessed as growth inhibition at 10 uM relative to control; method in brief: as §1
[43] = test system: SW-620; assay: Antitumor activity against human SW-620 cells assessed as growth inhibition at 10 uM relative to control; method in brief: as §2
[44] = test system: ACHN; assay: Antitumor activity against human ACHN cells assessed as growth inhibition at 10 uM relative to control; method in brief: as §1
[45] = test system: 786-0; assay: Antitumor activity against human 786-0 cells assessed as growth inhibition at 10 uM relative to control; method in brief: as §1
[46] = test system: Malme-3M; assay: Antitumor activity against human Malme-3M cells assessed as growth inhibition at 10 uM relative to control; method in brief: as §1

Compound: N#Cc1c(-c2ccc(Cl)cc2)nc(N/N=C/c2cccc(F)c2)nc1N1CCOCC1
- inhibition of growth at 10 µM [1]: 11.6%
- inhibition of growth at 10 µM [2]: 26.2%
- inhibition of growth at 10 µM [3]: < 1%
- inhibition of growth at 10 µM [4]: < 1%
- inhibition of growth at 10 µM [5]: < 1%
- inhibition of growth at 10 µM [6]: < 1%
- inhibition of growth at 10 µM [7]: < 1%
- inhibition of growth at 10 µM [8]: < 1%
- inhibition of growth at 10 µM [9]: < 1%
- inhibition of growth at 10 µM [10]: 16%
- inhibition of growth at 10 µM [11]: 17.4%
- inhibition of growth at 10 µM [12]: 25.9%
- inhibition of growth at 10 µM [13]: < 1%
- inhibition of growth at 10 µM [14]: < 1%
- inhibition of growth at 10 µM [15]: 14.9%
- inhibition of growth at 10 µM [16]: < 1%
- inhibition of growth at 10 µM [17]: < 1%
- inhibition of growth at 10 µM [18]: 37.5%
- inhibition of growth at 10 µM [19]: < 1%
- inhibition of growth at 10 µM [20]: < 1%
- inhibition of growth at 10 µM [21]: < 1%
- inhibition of growth at 10 µM [22]: < 1%
- inhibition of growth at 10 µM [23]: < 1%
- inhibition of growth at 10 µM [24]: < 1%
- inhibition of growth at 10 µM [25]: 35.8%
- inhibition of growth at 10 µM [26]: < 1%
- inhibition of growth at 10 µM [27]: 11.8%
- inhibition of growth at 10 µM [28]: < 1%
- inhibition of growth at 10 µM [29]: 11.2%
- inhibition of growth at 10 µM [30]: < 1%
- inhibition of growth at 10 µM [31]: 17%
- inhibition of growth at 10 µM [32]: 21.1%
- inhibition of growth at 10 µM [33]: 15%
- inhibition of growth at 10 µM [34]: 19.6%
- inhibition of growth at 10 µM [35]: 22.3%
- inhibition of growth at 10 µM [36]: < 1%
- inhibition of growth at 10 µM [37]: < 1%
- inhibition of growth at 10 µM [38]: < 1%
- inhibition of growth at 10 µM [39]: < 1%
- inhibition of growth at 10 µM [40]: 27.2%
- inhibition of growth at 10 µM [41]: 10.3%
- inhibition of growth at 10 µM [42]: < 1%
- inhibition of growth at 10 µM [43]: < 1%
- inhibition of growth at 10 µM [44]: 10.2%
- inhibition of growth at 10 µM [45]: < 1%
- inhibition of growth at 10 µM [46]: < 1%

Compound: N#Cc1c(-c2ccc(Cl)cc2)nc(N/N=C/c2cccc(Cl)c2)nc1N1CCOCC1
- inhibition of growth at 10 µM [1]: < 1%
- inhibition of growth at 10 µM [2]: 22.3%
- inhibition of growth at 10 µM [3]: 91.3%
- inhibition of growth at 10 µM [4]: < 1%
- inhibition of growth at 10 µM [5]: 11.2%
- inhibition of growth at 10 µM [6]: 20.9%
- inhibition of growth at 10 µM [7]: 29.2%
- inhibition of growth at 10 µM [8]: < 1%
- inhibition of growth at 10 µM [9]: 10.7%
- inhibition of growth at 10 µM [10]: < 1%
- inhibition of growth at 10 µM [11]: 24.8%
- inhibition of growth at 10 µM [12]: 46.7%
- inhibition of growth at 10 µM [13]: 12.6%
- inhibition of growth at 10 µM [14]: < 1%
- inhibition of growth at 10 µM [15]: 26.5%
- inhibition of growth at 10 µM [16]: < 1%
- inhibition of growth at 10 µM [17]: 24%
- inhibition of growth at 10 µM [18]: 46.5%
- inhibition of growth at 10 µM [19]: < 1%
- inhibition of growth at 10 µM [20]: < 1%
- inhibition of growth at 10 µM [21]: < 1%
- inhibition of growth at 10 µM [22]: < 1%
- inhibition of growth at 10 µM [23]: < 1%
- inhibition of growth at 10 µM [24]: 14.9%
- inhibition of growth at 10 µM [25]: 19.9%
- inhibition of growth at 10 µM [26]: < 1%
- inhibition of growth at 10 µM [27]: 14.5%
- inhibition of growth at 10 µM [28]: 28.5%
- inhibition of growth at 10 µM [29]: 23.4%
- inhibition of growth at 10 µM [30]: < 1%
- inhibition of growth at 10 µM [31]: 57.8%
- inhibition of growth at 10 µM [32]: < 1%
- inhibition of growth at 10 µM [33]: 64.9%
- inhibition of growth at 10 µM [34]: 27.5%
- inhibition of growth at 10 µM [35]: 35%
- inhibition of growth at 10 µM [36]: 10.8%
- inhibition of growth at 10 µM [37]: < 1%
- inhibition of growth at 10 µM [38]: 10.7%
- inhibition of growth at 10 µM [39]: < 1%
- inhibition of growth at 10 µM [40]: 39%
- inhibition of growth at 10 µM [41]: < 1%
- inhibition of growth at 10 µM [42]: 15.4%
- inhibition of growth at 10 µM [43]: 46.7%
- inhibition of growth at 10 µM [44]: 25.7%
- inhibition of growth at 10 µM [45]: 29.9%
- inhibition of growth at 10 µM [46]: < 1%
